Our source for the Activity values is ChEMBL document CHEMBL1142155, “Human beta-defensins kill Candida albicans in an energy-dependent and salt-sensitive manner without causing membrane disruption” (2007).

The source made the active and inactive calls. The calls are words filed in the database; no cut-off is given here.

The subject of experiment [1] is Candida albicans. Briefly: Induction of ATP efflux in Candida albicans CAF4-2 at 1 uM in presence of 1 mM sodium azide. Type of experiment: functional, organism-based. A digest of the protocol:
(§1)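 10⁴ C. albicans cells given 31 μM Hst 5 or 1 μM hBD-3, with or without 2 h pretreatment in 1 mM NaN₃. Extracellular ATP read by luminometry at 0, 5, 15, 30, 45 and 60 min. Values come from per-experiment ATP standard curves, as pmol ATP per 10⁴ cells.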

In experiment [2] the test system is Candida albicans. Briefly: Induction of membrane permeabilization in Candida albicans assessed as calcein release at 0.8 uM after 90 min. In kind it is functional. A digest of the protocol: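 Early-stationary yeast washed in 10 mM NaPB, loaded at 10⁷/ml with 5 μM (final) calcein-AM for 2 h at room temperature, then washed four times; 10⁶ cells given 0.8 μM hBD-3 or 32 μM Hst 5. Fluorescence (ex 485/em 530 nm) read every 5 min for 90 min. Percent release = (I_r − I_bkg)/(I_int − I_bkg) × 100, where I_int comes from boiling 10 min. Mean ± SD of three experiments.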

Experiment [3] has as its system Candida albicans. In words: Induction of ATP efflux in Candida albicans CAF4-2 at 1 uM. Type of experiment: functional, organism-based. A digest of the protocol:
as §1

Take `CC[C@H](C)C(NC(=O)CN)C(=O)N[C@H](C(=O)N[C@@H](CC(N)=O)C(=O)N[C@H](C(=O)N[C@@H](CC(C)C)C(=O)N[C@@H](CCC(N)=O)C(=O)N[C@@H](CCCCN)C(=O)N[C@@H](Cc1ccc(O)cc1)C(=O)N[C@@H](Cc1ccc(O)cc1)C(=O)N[C@@H](CS)C(=O)N[C@@H](CCCNC(=N)N)C(=O)N[C@H](C(=O)N[C@@H](CCCNC(=N)N)C(=O)NCC(=O)NCC(=O)N[C@@H](CCCNC(=N)N)C(=O)N[C@@H](CS)C(=O)N[C@@H](C)C(=O)N[C@H](C(=O)N[C@@H](CC(C)C)C(=O)N[C@@H](CO)C(=O)N[C@@H](CS)C(=O)N[C@@H](CC(C)C)C(=O)N1CCC[C@H]1C(=O)N[C@@H](CCCCN)C(=O)N[C@@H](CCC(=O)O)C(=O)N[C@@H](CCC(=O)O)C(=O)N[C@@H](CCC(N)=O)C(=O)N[C@H](C(=O)NCC(=O)N[C@@H](CCCCN)C(=O)N[C@@H](CS)C(=O)N[C@@H](CO)C(=O)N[C@H](C(=O)N[C@@H](CCCNC(=N)N)C(=O)NCC(=O)N[C@@H](CCCNC(=N)N)C(=O)N[C@@H](CCCCN)C(=O)N[C@@H](CS)C(=O)N[C@@H](CS)C(=O)N[C@@H](CCCNC(=N)N)C(=O)N[C@@H](CCCNC(=N)N)C(=O)N[C@@H](CCCCN)C(=O)N[C@@H](CCCCN)C(=O)O)[C@@H](C)O)[C@@H](C)CC)C(C)C)C(C)C)[C@@H](C)O)[C@@H](C)CC` (stereo partly drawn): the result in the experiment with Candida albicans [1] was inactive. The Activity with Candida albicans [2] is given as 24.2%. The result in the experiment with Candida albicans [3] was Active.
